Results published in ChEMBL document CHEMBL1151848, “Aryl nucleoside H-phosphonates. Part 16: synthesis and anti-HIV-1 activity of di-aryl nucleoside phosphotriesters” (Bioorg Med Chem, 2009).

Tested on: not listed separately
Experiment: Chemical stability assessed as chemical hydrolysis half life in RPMI-1640 culture medium by HPLC analysis
Assay type: physicochemical
Conditions: not given
Procedure, shortened: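 Chemical hydrolysis of the compounds was followed in RPMI-1640 medium alone.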

`Cc1ccc(OP(=O)(OC[C@H]2O[C@@H](n3cc(C)c(=O)[nH]c3=O)C[C@@H]2N=[N+]=[N-])Oc2ccccc2)cn1` (stereo partly specified) and `Cc1cn([C@H]2C[C@H](N=[N+]=[N-])[C@@H](COP(=O)(Oc3ccc(Cl)cc3)Oc3cccnc3)O2)c(=O)[nH]c1=O` (stereo partly specified) are within 1.5-fold of each other in half-life: 44.4 h for the first, 55 h for the second.

Going from `Nc1ncnc2c1ncn2[C@H]1CC[C@@H](COP(=O)(Oc2ccccc2)Oc2cccnc2)O1` (stereo partly specified) to `O=c1ccn([C@H]2CC[C@@H](COP(=O)(Oc3ccccc3)Oc3ccncc3)O2)c(=O)[nH]1` (stereo partly specified), the half-life falls from 88.8 h to 26.8 h (3.3-fold).

Tested on: not listed separately
Experiment: Selectivity index, ratio of CC50 for human MT4 cells to EC50 for HIV1 3B
Assay type: toxicity, cell-based
Conditions: read-out: Ratio CC50/EC50

`Cc1ccc(OP(=O)(OC[C@H]2O[C@@H](n3cc(C)c(=O)[nH]c3=O)C[C@@H]2N=[N+]=[N-])Oc2ccccc2)cn1` (stereo partly specified) and `Cc1cn([C@H]2C[C@H](N=[N+]=[N-])[C@@H](COP(=O)(Oc3ccc(Cl)cc3)Oc3cccnc3)O2)c(=O)[nH]c1=O` (stereo partly specified) cannot be ordered by selectivity ratio: greater than 1110 for the first, greater than 3330 for the second.

`Nc1ncnc2c1ncn2[C@H]1CC[C@@H](COP(=O)(Oc2ccccc2)Oc2cccnc2)O1` (stereo partly specified) and `O=c1ccn([C@H]2CC[C@@H](COP(=O)(Oc3ccccc3)Oc3ccncc3)O2)c(=O)[nH]1` (stereo partly specified) cannot be ordered by selectivity ratio: greater than 4 for the first, greater than 33 for the second.

Tested on: Human immunodeficiency virus 1
Experiment: Antiviral activity against HIV1 3B infected in human MT4 cells assessed as protection from virus-induced cytopathogenicity after 4 days by MTT assay
Assay type: functional, organism-based
Conditions: Human immunodeficiency virus 1, 3B, MT4, 96 h
Procedure, shortened: (§1)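 MT-4 cells, acutely infected at m.o.i. 0.01, were used to read inhibition of HIV-1-induced cytopathogenicity. Compounds were made as 100 mM DMSO stocks and diluted in culture medium. Viability was read by MTT. EC50 is the concentration giving 50% protection, as the mean (+SD) of three independent determinations.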

Going from `Cc1ccc(OP(=O)(OC[C@H]2O[C@@H](n3cc(C)c(=O)[nH]c3=O)C[C@@H]2N=[N+]=[N-])Oc2ccccc2)cn1` (stereo partly specified) to `Cc1cn([C@H]2C[C@H](N=[N+]=[N-])[C@@H](COP(=O)(Oc3ccc(Cl)cc3)Oc3cccnc3)O2)c(=O)[nH]c1=O` (stereo partly specified), the EC50 falls from 90 nM to 30 nM (3-fold).

Going from `Nc1ncnc2c1ncn2[C@H]1CC[C@@H](COP(=O)(Oc2ccccc2)Oc2cccnc2)O1` (stereo partly specified) to `O=c1ccn([C@H]2CC[C@@H](COP(=O)(Oc3ccccc3)Oc3ccncc3)O2)c(=O)[nH]1` (stereo partly specified), the EC50 falls from 23000 nM to 3000 nM (7.7-fold). The second is the more potent here.

Tested on: Human immunodeficiency virus 1
Experiment: Antiviral activity against non-nucleoside reverse transcriptase inhibitor-resistant HIV1 bearing reverse transcriptase A17 (K103N, Y181C) mutation infected in human MT4 cells assessed as protection from virus-induced cytopathogenicity after 4 days by MTT assay
Assay type: functional, organism-based
Conditions: Human immunodeficiency virus 1, MT4, 96 h
Procedure, shortened: as §1

Compared with `Cc1ccc(OP(=O)(OC[C@H]2O[C@@H](n3cc(C)c(=O)[nH]c3=O)C[C@@H]2N=[N+]=[N-])Oc2ccccc2)cn1` (stereo partly specified), `Cc1cn([C@H]2C[C@H](N=[N+]=[N-])[C@@H](COP(=O)(Oc3ccc(Cl)cc3)Oc3cccnc3)O2)c(=O)[nH]c1=O` (stereo partly specified) is 4-fold lower in EC50: 40 nM for the first, 10 nM for the second.

Going from `Nc1ncnc2c1ncn2[C@H]1CC[C@@H](COP(=O)(Oc2ccccc2)Oc2cccnc2)O1` (stereo partly specified) to `O=c1ccn([C@H]2CC[C@@H](COP(=O)(Oc3ccccc3)Oc3ccncc3)O2)c(=O)[nH]1` (stereo partly specified), the EC50 falls from 7000 nM to 2000 nM (3.5-fold).

Tested on: not listed separately
Experiment: Cytotoxicity against human MT4 cells after 96 hrs by MTT assay
Assay type: cell-based
Conditions: not given
Procedure, shortened: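 Exponentially growing mock-infected MT-4 cells were seeded at 1 × 10⁵ cells/ml in RPMI-1640 with 10% FCS, penicillin G and streptomycin. They were incubated with serial compound dilutions at 37 °C in humidified 5% CO₂, and viability was read by MTT after 96 h. CC50 is the concentration reducing viability by 50%, as the mean of three independent determinations.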

`Cc1ccc(OP(=O)(OC[C@H]2O[C@@H](n3cc(C)c(=O)[nH]c3=O)C[C@@H]2N=[N+]=[N-])Oc2ccccc2)cn1` (stereo partly specified) and `Cc1cn([C@H]2C[C@H](N=[N+]=[N-])[C@@H](COP(=O)(Oc3ccc(Cl)cc3)Oc3cccnc3)O2)c(=O)[nH]c1=O` (stereo partly specified) cannot be ordered by CC50 at 96 h: greater than 100000 nM for the first, no less than 100000 nM for the second.

`Nc1ncnc2c1ncn2[C@H]1CC[C@@H](COP(=O)(Oc2ccccc2)Oc2cccnc2)O1` (stereo partly specified) and `O=c1ccn([C@H]2CC[C@@H](COP(=O)(Oc3ccccc3)Oc3ccncc3)O2)c(=O)[nH]1` (stereo partly specified) cannot be ordered by CC50 at 96 h: greater than 100000 nM for the first, greater than 100000 nM for the second.

Tested on: Human immunodeficiency virus 1
Experiment: Antiviral activity against efavirenz-resistant HIV1 infected in human MT4 cells assessed as protection from virus-induced cytopathogenicity after 4 days by MTT assay
Assay type: functional, organism-based
Conditions: Human immunodeficiency virus 1, MT4, 96 h
Procedure, shortened: as §1

Compared with `Cc1ccc(OP(=O)(OC[C@H]2O[C@@H](n3cc(C)c(=O)[nH]c3=O)C[C@@H]2N=[N+]=[N-])Oc2ccccc2)cn1` (stereo partly specified), `Cc1cn([C@H]2C[C@H](N=[N+]=[N-])[C@@H](COP(=O)(Oc3ccc(Cl)cc3)Oc3cccnc3)O2)c(=O)[nH]c1=O` (stereo partly specified) is 7-fold lower in EC50: 70 nM for the first, 10 nM for the second.

First: Nc1ncnc2c1ncn2[C@H]1CC[C@@H](COP(=O)(Oc2ccccc2)Oc2cccnc2)O1 (stereo partly specified)
Second: O=c1ccn([C@H]2CC[C@@H](COP(=O)(Oc3ccccc3)Oc3ccncc3)O2)c(=O)[nH]1 (stereo partly specified)
The EC50 of the first is 8-fold higher: 16000 nM for the first, 2000 nM for the second.

Tested on: Human immunodeficiency virus 1
Experiment: Antiviral activity against MDR1-resistant HIV1 infected in human MT4 cells assessed as protection from virus-induced cytopathogenicity after 4 days by MTT assay
Assay type: functional, organism-based
Conditions: Human immunodeficiency virus 1, MT4, 96 h
Procedure, shortened: as §1

Compared with `Cc1ccc(OP(=O)(OC[C@H]2O[C@@H](n3cc(C)c(=O)[nH]c3=O)C[C@@H]2N=[N+]=[N-])Oc2ccccc2)cn1` (stereo partly specified), `Cc1cn([C@H]2C[C@H](N=[N+]=[N-])[C@@H](COP(=O)(Oc3ccc(Cl)cc3)Oc3cccnc3)O2)c(=O)[nH]c1=O` (stereo partly specified) is 2.3-fold lower in EC50: 1600 nM for the first, 700 nM for the second.

`Nc1ncnc2c1ncn2[C@H]1CC[C@@H](COP(=O)(Oc2ccccc2)Oc2cccnc2)O1` (stereo partly specified) and `O=c1ccn([C@H]2CC[C@@H](COP(=O)(Oc3ccccc3)Oc3ccncc3)O2)c(=O)[nH]1` (stereo partly specified) are within 1.5-fold of each other in EC50: 50000 nM for the first, 38000 nM for the second.

Tested on: Human immunodeficiency virus 1
Experiment: Antiviral activity against non-nucleoside reverse transcriptase inhibitor-resistant HIV1 bearing reverse transcriptase N119 (Y181C) mutation infected in human MT4 cells assessed as protection from virus-induced cytopathogenicity after 4 days by MTT assay
Assay type: functional, organism-based
Conditions: Human immunodeficiency virus 1, MT4, 96 h
Procedure, shortened: as §1

Going from `Cc1ccc(OP(=O)(OC[C@H]2O[C@@H](n3cc(C)c(=O)[nH]c3=O)C[C@@H]2N=[N+]=[N-])Oc2ccccc2)cn1` (stereo partly specified) to `Cc1cn([C@H]2C[C@H](N=[N+]=[N-])[C@@H](COP(=O)(Oc3ccc(Cl)cc3)Oc3cccnc3)O2)c(=O)[nH]c1=O` (stereo partly specified), the EC50 falls from 80 nM to 40 nM (2-fold). The second is the more potent here.

Going from `Nc1ncnc2c1ncn2[C@H]1CC[C@@H](COP(=O)(Oc2ccccc2)Oc2cccnc2)O1` (stereo partly specified) to `O=c1ccn([C@H]2CC[C@@H](COP(=O)(Oc3ccccc3)Oc3ccncc3)O2)c(=O)[nH]1` (stereo partly specified), the EC50 falls from 30000 nM to 4000 nM (7.5-fold).

Tested on: Human immunodeficiency virus 1
Experiment: Antiviral activity against azidothymidine-resistant HIV1 infected in human MT4 cells assessed as protection from virus-induced cytopathogenicity after 4 days by MTT assay
Assay type: functional, organism-based
Conditions: Human immunodeficiency virus 1, MT4, 96 h
Procedure, shortened: as §1

Compared with `Cc1ccc(OP(=O)(OC[C@H]2O[C@@H](n3cc(C)c(=O)[nH]c3=O)C[C@@H]2N=[N+]=[N-])Oc2ccccc2)cn1` (stereo partly specified), `Cc1cn([C@H]2C[C@H](N=[N+]=[N-])[C@@H](COP(=O)(Oc3ccc(Cl)cc3)Oc3cccnc3)O2)c(=O)[nH]c1=O` (stereo partly specified) is 3.7-fold lower in EC50: 7000 nM for the first, 1900 nM for the second.

`Nc1ncnc2c1ncn2[C@H]1CC[C@@H](COP(=O)(Oc2ccccc2)Oc2cccnc2)O1` (stereo partly specified) and `O=c1ccn([C@H]2CC[C@@H](COP(=O)(Oc3ccccc3)Oc3ccncc3)O2)c(=O)[nH]1` (stereo partly specified) are within 1.5-fold of each other in EC50: 42000 nM for the first, 60000 nM for the second.
